PMC4910733 (Oncoimmunology, 2015)

What was measured:
[1] = test system: HL cell lines, isolated MSC; assay: Toxicity by mitochondrial potential; type: cell-based, human; conditions: for toxic effect (mitochondrial potential, JC-1): HL cell lines or isolated MSC, 2.5 up to 10 μM, 48, 72 and 96 h (not shown)
[2] = test system: NK cell killing of HL cell lines (L428, L540, KMH2); type: cell-based, human; conditions: L428 and L540 treated 24 h at 10 μM, E:T 10:1
Procedure, shortened: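 NK cells purified to >96%, stimulated with 0.5 µg/mL PHA plus 10 ng/mL rIL-2, then cultured 15 d in RPMI1640 with 10% FCS and rIL-2; n = 6. Target HL cells were pre-exposed 24 h to medium, DMSO or test compound (10 µM). 4-h 51Cr release at E:T 10:1. Some effectors received anti-NKG2D mAb (5 µg/mL) or isotype control. Specific lysis = (experimental − spontaneous)/(maximum − spontaneous).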

[3] = target: Recombinant human MMP-14 catalytic domain (Homo sapiens, UniProt P50281); assay: MMP inhibition assay; type: biochemical; conditions: read-out: MMP14 IC50; average of three determinations, SD <10%
Procedure, shortened: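 Recombinant human MMP-14 catalytic domain (1.0 nM final) was preincubated 3 h at 25°C with test compound in 50 mM Tris pH 7.5, 150 mM NaCl, 10 mM CaCl2, 0.05% Brij-35, 1% DMSO. Substrate Mca-Lys-Pro-Leu-Gly-Leu-Dap(Dnp)-Ala-Arg-NH2 at 2 µM final. Fluorescence (ex 325/em 400 nm) read every 15 s for 20 min, in duplicate. IC50 from vi/vo = 1/(1+[I]/IC50).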

MMP-2 = target: T1, MMP-2 (Homo sapiens, UniProt P08253); assay: MMP inhibition assay; type: biochemical; conditions: read-out: MMP2 IC50; average of three determinations, SD <10%
T1 sequence (P08253 110-660): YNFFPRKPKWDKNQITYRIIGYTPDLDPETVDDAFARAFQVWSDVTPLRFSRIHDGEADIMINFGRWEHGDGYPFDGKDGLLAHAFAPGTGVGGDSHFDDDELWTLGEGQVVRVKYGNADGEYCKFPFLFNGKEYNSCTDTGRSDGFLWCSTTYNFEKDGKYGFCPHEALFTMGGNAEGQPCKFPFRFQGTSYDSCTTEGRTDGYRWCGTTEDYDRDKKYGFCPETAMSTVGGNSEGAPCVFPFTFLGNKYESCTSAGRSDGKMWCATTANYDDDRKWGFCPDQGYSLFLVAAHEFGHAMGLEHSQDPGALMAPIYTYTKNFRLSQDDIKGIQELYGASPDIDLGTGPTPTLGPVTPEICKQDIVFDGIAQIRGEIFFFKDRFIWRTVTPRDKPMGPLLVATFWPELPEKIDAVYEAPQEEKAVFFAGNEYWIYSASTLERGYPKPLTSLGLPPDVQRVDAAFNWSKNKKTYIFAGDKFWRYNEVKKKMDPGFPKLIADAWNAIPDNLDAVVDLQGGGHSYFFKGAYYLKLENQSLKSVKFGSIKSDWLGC
Procedure, shortened: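 Pro-MMP-2 was activated with APMA 2 mM, 1 h, 37°C. Enzyme (0.56 nM final) and test compound were incubated 3 h at 25°C in 50 mM Tris pH 7.5, 150 mM NaCl, 10 mM CaCl2, 0.05% Brij-35, 1% DMSO. Mca-Lys-Pro-Leu-Gly-Leu-Dap(Dnp)-Ala-Arg-NH2 at 2 µM final. Fluorescence (ex 325/em 400 nm) recorded every 15 s for 20 min, in duplicate. IC50 from vi/vo = 1/(1+[I]/IC50).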

MMP-9 = MMP-9 (Homo sapiens, UniProt P14780); assay: MMP inhibition assay; type: biochemical; conditions: read-out: MMP9 IC50; average of three determinations, SD <10%
Chain of MMP-9 (P14780 107-707 limits assumed): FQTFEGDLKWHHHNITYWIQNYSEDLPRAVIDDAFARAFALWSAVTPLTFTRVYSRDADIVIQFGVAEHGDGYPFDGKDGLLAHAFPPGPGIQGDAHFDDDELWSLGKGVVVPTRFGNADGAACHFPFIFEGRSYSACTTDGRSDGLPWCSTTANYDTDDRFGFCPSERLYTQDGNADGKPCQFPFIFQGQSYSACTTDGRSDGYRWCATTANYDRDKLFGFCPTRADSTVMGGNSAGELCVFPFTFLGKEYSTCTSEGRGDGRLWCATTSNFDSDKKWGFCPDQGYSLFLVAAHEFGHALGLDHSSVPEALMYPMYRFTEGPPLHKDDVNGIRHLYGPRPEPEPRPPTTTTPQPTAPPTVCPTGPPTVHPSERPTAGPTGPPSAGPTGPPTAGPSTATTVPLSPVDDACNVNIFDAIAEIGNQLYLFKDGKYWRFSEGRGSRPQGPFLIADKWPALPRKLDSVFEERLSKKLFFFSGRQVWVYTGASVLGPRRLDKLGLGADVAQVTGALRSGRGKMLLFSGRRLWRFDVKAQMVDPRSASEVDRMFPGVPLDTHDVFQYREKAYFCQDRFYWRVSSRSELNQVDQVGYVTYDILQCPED
Procedure, shortened: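 APMA-activated MMP-9 (1 mM, 1 h, 37°C), 1.3 nM final, was preincubated with test compound 3 h at 25°C in 50 mM Tris pH 7.5, 150 mM NaCl, 10 mM CaCl2, 0.05% Brij-35, 1% DMSO. Fluorogenic substrate Mca-Lys-Pro-Leu-Gly-Leu-Dap(Dnp)-Ala-Arg-NH2 at 2 µM final. Cleavage monitored (ex 325/em 400 nm) every 15 s for 20 min, in duplicate. IC50 via vi/vo = 1/(1+[I]/IC50).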

Recombinant human ADAM10 = target: T2, Recombinant human ADAM10 (Homo sapiens, UniProt O14672); assay: In vitro enzymatic inhibition assay; type: biochemical; conditions: read-out: ADAM10 IC50; average of three determinations, SD <10%
T2 sequence (O14672 214-748): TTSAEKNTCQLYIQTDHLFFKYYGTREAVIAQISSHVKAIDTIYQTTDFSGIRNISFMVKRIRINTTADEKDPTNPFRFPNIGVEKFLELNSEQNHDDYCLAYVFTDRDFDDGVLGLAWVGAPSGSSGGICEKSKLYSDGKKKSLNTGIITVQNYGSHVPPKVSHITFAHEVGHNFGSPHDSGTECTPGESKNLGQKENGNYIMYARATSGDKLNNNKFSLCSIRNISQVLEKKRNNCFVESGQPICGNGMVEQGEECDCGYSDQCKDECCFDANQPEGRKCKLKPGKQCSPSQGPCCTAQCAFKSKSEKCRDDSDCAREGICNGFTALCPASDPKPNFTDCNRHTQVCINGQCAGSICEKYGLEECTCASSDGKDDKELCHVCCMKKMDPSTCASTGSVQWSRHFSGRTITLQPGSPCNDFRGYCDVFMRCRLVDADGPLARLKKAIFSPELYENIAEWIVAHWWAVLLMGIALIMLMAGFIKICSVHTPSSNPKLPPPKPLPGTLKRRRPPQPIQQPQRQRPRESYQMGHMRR

Structure (SMILES) | toxic effect (mitochondrial potential, JC-1) [1] | increase of NK cell killing [2] | IC50 [3] | IC50 (MMP-2) | IC50 (MMP-9) | IC50 (Recombinant human ADAM10) | toxicity (JC1 staining) ([1]; HL cell lines, 100 μM as pervanadate, 40 min at 37°C (not shown))
CNC(=O)[C@@H](NC(=O)[C@H](CCCc1ccccc1)[C@H](C)N(O)C=O)C(C)(C)C [GI254023X] | did not exert any toxic effect | 2–3 fold |  |  |  |  | 
NC(=O)NCCC[C@@H](NS(=O)(=O)c1ccc(OCc2cc(Br)cc(Br)c2)cc1)C(=O)NO [JG26] | did not exert any toxic effect | 2–3 fold | 19500 nM | 240 nM | 1630 nM | 150 nM | 
[Na+].[Na+].[Na+].[O]=[V]([O-])([O-])[O-] [Na3VO4, sodium orthovanadate] |  |  |  |  |  |  | not toxic
